Measurements pooled from the literature.
Each line is one published result; the experiments were not run side by side.

| Compound | species | sample | route | dose | setting | measurement | value |
| --- | --- | --- | --- | --- | --- | --- | --- |
| O=C1CCC(N2Cc3cc(CO)c(F)cc3C2=O)C(=O)N1 (centres unmarked) | male CD-1 mouse | plasma | intravenous | 1 mg/kg | – | Vd | 2.8 L/kg |
| CC(C)(C)c1sc2ncnc(Oc3c(F)cccc3OC(F)(F)F)c2c1-c1ccc(Cl)cc1 | mouse | plasma | intravenous | 1 mg/kg | – | Vd | 1.3 L/kg |
| C=CCn1c(=O)c2cnc(Nc3ccc(N4CCN(C)CC4)cc3)nc2n1-c1ccc2c(n1)[C@@](O)(CC)CC2 | mouse | plasma | intravenous | 3 mg/kg | – | Vd | 3.4 L/kg |
| CN(C)C(=O)c1cc2cnc(Nc3ccc(-c4ccc5c(=O)cc(N6CCOCC6)oc5c4)cc3)nc2n1C1CCCC1.Cl | BALB/c mouse | plasma | oral | 20 mg/kg | – | Vd/F | 17.7 L/kg |
| Cc1nc2ccc(OCc3ccc(C(F)(F)F)cc3)cc2[nH]1 | male BALB/c mouse | plasma | oral | 10 mg/kg | – | Vd/F | 7.35 L/kg |
| NCc1cc2c(cc1F)C(=O)N(C1CCC(=O)NC1=O)C2 (centres unmarked) | male CD-1 mouse | plasma | intravenous | 1 mg/kg | – | Vd | 6.5 L/kg |
| CCCC[C@@H](NC(=O)[C@@H](Cc1cn(C(=O)OC)c2ccccc12)NC(=O)[C@H](CC(C)(C)C)NC(=O)N1[C@H](C)CCC[C@@H]1C)C(=O)O | male CD-1 mouse | plasma | intravenous | 3 mg/kg | – | Vd | 6.6 L/kg |
| COCC(=O)N1CCc2[nH]c3c(Cl)c(Cl)ccc3c2[C@@H]1C | C57BL/6 mouse | blood | intravenous | 1 mg/kg | – | Vd | 1.23 L/kg |
| C[C@@H]1COCCN1c1cc(=O)n2c(n1)N(Cc1cncc(Cl)c1)[C@H](C(F)(F)F)CC2 | C57BL/6 mouse | plasma | intraperitoneal | 10 mg/kg | single dose | Vd | 7.05 L/kg |
| CC(C)[C@@H](CS(=O)(=O)C(C)C)N1C(=O)[C@@](C)(CC(=O)O)C[C@H](c2cccc(Cl)c2)[C@H]1c1ccc(Cl)cc1 | FVB mouse | plasma | oral | 20 mg/kg | single dose | Vd/F | 12.2 L/kg |
| OCc1nc2ccc(NCc3ccc(C(F)(F)F)cc3)cc2[nH]1 | male BALB/c mouse | plasma | intravenous | 1 mg/kg | – | Vd | 4 L/kg |
